# A selection: hits, their analogues and other compounds. The true share with any hit is near 1.3%.
# Keap1-Nrf2 PPI: disrupts human Keap1 binding to Nrf2 peptide. Q14145. Keap1 Kelch-Nrf2 peptide fluorescence polarization, 1536-well. inhibition, % at 9.4 µM. actives 0.15% (n = 340,000). AID 504523; in the data active = inhibition above about 12%;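 also: human Keap1 Kelch domain with fluorescein labeled Nrf2 9mer peptide probe; 0% = neutral control wells and 100% = peptide positive control; higher means more block of Keap1 binding to Nrf2 peptide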
# Target sequence (Q14145 whole entry, looked up, the tested form may be a part): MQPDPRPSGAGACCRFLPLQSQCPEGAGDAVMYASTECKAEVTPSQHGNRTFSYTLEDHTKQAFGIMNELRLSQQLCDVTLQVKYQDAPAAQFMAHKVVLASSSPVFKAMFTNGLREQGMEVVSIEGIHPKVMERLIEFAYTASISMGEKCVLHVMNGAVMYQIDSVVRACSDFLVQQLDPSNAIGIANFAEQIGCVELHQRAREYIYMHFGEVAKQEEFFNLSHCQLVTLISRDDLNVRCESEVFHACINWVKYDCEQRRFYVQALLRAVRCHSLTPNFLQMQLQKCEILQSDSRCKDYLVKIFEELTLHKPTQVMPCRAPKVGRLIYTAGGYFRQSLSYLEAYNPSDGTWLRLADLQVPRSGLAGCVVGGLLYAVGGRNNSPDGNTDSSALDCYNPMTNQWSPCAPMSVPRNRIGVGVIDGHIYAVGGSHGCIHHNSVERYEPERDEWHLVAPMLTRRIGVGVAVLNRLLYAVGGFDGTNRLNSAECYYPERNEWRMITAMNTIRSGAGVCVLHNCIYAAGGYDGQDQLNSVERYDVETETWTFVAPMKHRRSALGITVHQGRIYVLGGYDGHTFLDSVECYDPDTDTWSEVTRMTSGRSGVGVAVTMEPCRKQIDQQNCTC
# GRK2 aptamer HTS: inhibitors of human GRK2 displacing RNA aptamer; bead flow cytometry, FAM-aptamer displacement from GRK2; inhibition of aptamer binding, % at 10 µM; actives 0.59% (n = 330,000); AID 488847;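 active = inhibition of aptamer binding above 40%, roughly 3 SD of noise, on plates passing a quality check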;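 also: median bead fluorescence of bound FAM aptamer so fluorescent compounds give negative values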
# MEX-5 binding: C. elegans MEX-5 TCR-2 RNA binding activity | MEX-5/FITC-TCR2 RNA binding, fluorescence polarization; hits give low values | actives 0.38% (n = 300,000) | Q9XUB2 | AID 1832 | activity score (negative = inhibition of binding), % at 10 µM;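 active = inhibition past about -25% in most replicates, and total fluorescence under double the plate's negative control median, limit read from the data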;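 also: 0% = DMSO and -100% = 5 µM competing unlabeled TCR2 RNA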
# T cell modulator: T cell immune modulators affecting CD8 T cell-vesicle binding | 2C CD8+ T cell-vesicle binding, flow cytometry; hits give low values | response (vesicle binding), % at 7 µM | actives 0.068% (n = 330,000) | AID 2052;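 active = response, share of CD8 T cells binding vesicles, and their 90th percentile fluorescence all below set limits, cut at about 80% in these data, passing the limit was not always enough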;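 also: values below 100% mean blocked vesicle binding to the CD8+ T cells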
#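 Read-out – percent CD8+ FL2 mean versus row control · System – murine 2C transgenic CD8+ T lymphocytes · Times – 1.5 h cell–vesicle binding at 37 °C, then 20 min icy labelling · Control set – naked vesicles low, QL9 vesicles with vehicle high · Detection – cytometric PE anti-B7-1 and Alexa647 anti-CD8 signals after 1% paraformaldehyde fixation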
# EBV gp42 block: EBV gp42 inhibition. inhibition, % (tested at 21.74 µM). AID 1085. actives 0.42% (n = 220,000). Fluorescence polarization binding assay, mP read-out; in the data active = inhibition above about 50%
# LANA DNA inh: KSHV C-LANA DNA binding inhibition; MBP-C-LANA/FAM-LBS DNA binding, fluorescence polarization; inhibition, % at 9 µM; actives 0.078% (n = 340,000); AID 504423;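 active = highest replicate inhibition at or above 60% at 9 µM, even if other replicates fall short; inactive = all replicates below 60% inhibition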;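 also: 0% = neutral control wells and 100% = 4 µM acridine orange control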
# GRK2 CP1: confirmation of human GRK2 inhibitors displacing RNA aptamer; shares compounds with GRK2 aptamer HTS; bead-bound GRK2, FAM-aptamer displacement, flow cytometry; aptamer displacement, % at 10 µM; actives 4% (n = 2,000); AID 504451;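 active = aptamer displacement above 40%, near three times the noise of non-fluorescent compounds, on plates passing quality checks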;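 also: negative values mostly reflect intrinsic compound fluorescence rather than true enhancement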
# Aptamer quench: fluorescent aptamer quenching in GRK2 counter-screen dose response; fluorescence change (kMESF span), kMESF (no concentration beside the values); Fluorescent RNA aptamer beads, flow cytometry; hits give high values; shares compounds with GRK2 aptamer HTS; 110 tested, under 10 active; AID 504521;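 active = compounds whose bead fluorescence drops by more than 37 kMESF across the dose range, marking them as dye quenchers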
# Aptamer quench SP: quenches fluorescent RNA aptamer, GRK2 hit artifact | fluorescence response (% of DMSO), % at 10 µM | Carboxyfluorescein RNA aptamer on beads, flow cytometry quenching; hits give low values | 2,000 tested, under 10 active | shares compounds with GRK2 aptamer HTS;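 active = compounds that quench the bead-bound fluorescent RNA probe, cutting fluorescence to under half of the solvent control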;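 also: counterscreen run without GRK2 so only probe quenching by compound is measured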
# GRK2 CP2: confirmation of human GRK2 inhibitors binding RNA aptamer site | AID 504782 | shares compounds with GRK2 aptamer HTS | 360 tested, under 10 active | bead-bound GRK2, FAM-aptamer displacement, flow cytometry | inhibition of aptamer binding, % at 10 µM;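 active = inhibition of aptamer binding above 40%, about triple the noise seen with nonglowing compounds, on plates passing quality control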;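 also: negative values mostly come from compounds that fluoresce themselves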
# FAM quench SP: aptamer fluorescence quenching in GRK2 counter-screen; carboxyfluorescein RNA aptamer beads, flow cytometry quenching; hits give low values; shares compounds with GRK2 aptamer HTS; fluorescence response vs DMSO, % at 10 µM; 360 tested, under 10 active;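 active = response vs DMSO under 50%, meaning signal dropped by over half, treated as fluorescence quencher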;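 also: labelled aptamer on streptavidin beads without GRK2 as a quench counter-screen; 100% = bead fluorescence of DMSO wells and lower means quenching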
# * = called active by the depositor; i = inactive; x = no result shown.
SMILES,Keap1-Nrf2 PPI,GRK2 aptamer HTS,MEX-5 binding,T cell modulator,EBV gp42 block,LANA DNA inh,GRK2 CP1,Aptamer quench SP,others
O=C(Nc1ccc(S(=O)(=O)Nc2nccs2)cc1)c1cc(-c2ccccc2Cl)nc2ccccc12,2,1,-2,148,-11,0,2,108,
CCc1ccc(Nc2nnc(SCC(=O)NC(=O)CN3CCCC3=O)s2)cc1,4,45*,x,312,x,1,19,102,
CCN(CC)c1ccc(CNc2ccc3c(c2)ncn3C(C)(C)C)cc1,-6,0,2,195,x,-1,x,x,
CCN1C(c2ccccc2)C(C)C(=O)C(C)C1c1ccccc1 (stereo unspecified),-2,0,1,443,-19,1,x,x,
Cc1occc1C(=O)NCc1cccc(CNC(=O)c2ccoc2C)c1,-8,47*,3,331,-5,2,0,98,
CCCOc1ccc(N2CC(C(=O)Nc3ccccc3C(=O)NC)CC2=O)cc1 (stereo unspecified),-4,47*,1,915,-10,-4,0,98,
CCCCN(C(=O)CSc1nnc(-c2ccc(OC)cc2)n1CC)c1c(N)n(Cc2ccccc2)c(=O)[nH]c1=O,-5,88*,-1,195,-8,-1,-1,100,
Cc1csc(NC(=O)C2CCCCN2S(=O)(=O)c2ccccc2)n1 (stereo unspecified),0,95*,0,198,-6,0,-2,102,
CSc1ccc(CN2CCN(S(=O)(=O)Cc3ccccc3)CC2)cc1,-8,55*,1,i,x,-1,x,x,GRK2 CP2=-29;FAM quench SP=103
CC(C)C(C)NC(=O)CSc1ccc(S(=O)(=O)N2CCOCC2)cn1 (stereo unspecified),-5,61*,x,239,x,0,0,100,
COc1ccc(CCC(=O)Nc2cc3c4c(c2)CC(=O)N4CCC3)cc1,-3,3,0,790,x,0,x,x,
c1ccc(CSc2ccc(-c3ccc4c(c3)OCO4)nn2)cc1,-1,1,-6,920,-1,-1,x,x,
Cc1cccc2nc(C(=O)Nc3cccc(C(=O)NC4CC4)c3)cn12,0,4,x,316,x,-2,x,x,
Cc1cccc(C)c1OCCCCN1CCNCC1,0,42*,0,201,x,1,-5,99,
O=C(CN1C(=O)CCC1=O)NCC12CC3CC(CC(C3)C1)C2,2,1,2,760,-9,-1,x,x,
O=c1[nH]c(-[n+]2ccc3ccccc3c2)c(/C=N/N=C(\[O-])c2ccccc2)s1,-3,3,-8,278,x,0,x,x,
CCOc1ccc(CNC(=S)N/N=C\c2ccc([N+](=O)[O-])cc2)cc1,2,64*,-3,136,-1,-2,0,102,
O=C(Nc1cccnc1)c1c(O)c2cccc3c2n(c1=O)CC3,1,65*,-1,797,-19,0,-63,111,
CSc1cccc(CN2CCN(Cc3ccccc3)C(CCO)C2)c1 (stereo unspecified),3,0,-2,247,-7,0,x,x,
Cc1oc(-c2cccc(Cl)c2)nc1CSc1nc2c(c(=O)[nH]1)CCC2,-9,1,0,282,-4,0,x,x,
O=C(COC(=O)c1cc2c(s1)CCC2)Nc1ccc(F)cc1,-5,36,0,223,17,0,x,x,
Cc1cc(OCC(=O)N(Cc2ccco2)c2c(N)n(Cc3ccccc3)c(=O)[nH]c2=O)ccc1Cl,-9,0,x,360,x,-2,2,106,
CN(C)C(=O)CCC(=O)N1CCCC(N2CCN(c3cccc(C(F)(F)F)c3)CC2)C1 (stereo unspecified),2,29,-1,207,x,-1,x,x,
Cc1oc(-c2ccccc2)cc1C(=O)Nc1ccc2ccccc2c1,4,98*,1,310,-10,3,-3,95,
COc1ccc(Cn2ccnc2SCC(=O)Nc2nnc(C)s2)cc1,-2,1,3,250,x,0,x,x,
SMILES,Keap1-Nrf2 PPI,GRK2 aptamer HTS,MEX-5 binding,T cell modulator,EBV gp42 block,LANA DNA inh,GRK2 CP1,Aptamer quench SP,others
CCOC(=O)C(=O)/C(=C\N(C)C)c1onc(-c2ccccc2Cl)c1C(=O)OC,-3,0,2,312,-4,0,x,x,
COc1ccc(N2CCN(Cc3nc4cc(Cl)ccc4c(=O)[nH]3)CC2)cc1,5,3,0,227,-6,2,x,x,GRK2 CP2=5;FAM quench SP=107
Cc1nn(CC(=O)NC(C)c2ccccc2)c(C)c1[N+](=O)[O-] (stereo unspecified),3,0,2,347,-7,-1,x,x,
Cc1oc(-c2cccc(Cl)c2)nc1CS(=O)(=O)CC(=O)NC1CCCC1,-2,67*,-1,237,x,1,-2,96,
C=CCNC(=O)/C(=C/c1cccc([N+](=O)[O-])c1)NC(=O)c1ccccc1,0,46*,-1,109,-25,0,0,97,
COc1ccccc1N1CCN(C(=O)CN(C2CCCCC2)S(C)(=O)=O)CC1,-3,47*,0,460,7,-1,1,98,
O=C(CCCOc1ccccc1)Nc1ccc(Cl)c(S(=O)(=O)N2CCOCC2)c1,3,0,x,448,x,2,x,x,
NC(=O)[C@@H]1CCCNc2c(I)cc([N+](=O)[O-])cc2C(=O)N[C@@H](CCC(=O)O)C(=O)N[C@@H](CO)C(=O)N1,-6,88*,x,766,-17,0,-15,129,
O=C(Cn1cc([N+](=O)[O-])cn1)Nc1ccccn1,-1,60*,-1,i,-15,-1,-1,96,
O=C(NC(=S)NCc1cccnc1)c1ccccc1,2,100*,1,266,-16,1,x,x,GRK2 CP2=-35;FAM quench SP=101
O=C(NCC1OCCc2ccccc21)c1ccc(NC(=O)c2ccccc2Cl)cc1 (stereo unspecified),-1,47*,-2,249,4,1,x,x,GRK2 CP2=-3;FAM quench SP=101
O=C1CN(C(=O)c2ccccn2)c2ccccc2N1,-1,0,1,553,-1,1,x,x,
